The results in this text go back to ChEMBL document CHEMBL1687753, “Mitochondrial DNA depletion and respiratory chain activity in primary human subcutaneous adipocytes treated with nucleoside analogue reverse transcriptase inhibitors” (Antimicrob Agents Chemother, 2010).

Data set [1] can be described thus: Toxicity in human subcutaneous preadipocytes assessed as decrease of mitochondrial DNA abundance at 0.1 uM after 30 days by RT-PCR analysis. Type of data set: cell-based. Conditions: 720 h. The method in brief:
(§1)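 mtDNA content of differentiated preadipocytes at day 30 or 60 of drug exposure was measured by real-time quantitative PCR with human-specific primers. Absolute copy numbers came from serial dilutions of plasmid standards. Three independent experiments.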

A short description of data set [2]: Toxicity in human subcutaneous preadipocytes assessed as decrease of mitochondrial DNA abundance at 0.1 uM after 60 days by RT-PCR analysis. To be noted: 1440 h. The class given is cell-based. The method in brief: as §1
Data set [3] can be described thus: Toxicity in human subcutaneous preadipocytes assessed as decrease of mitochondrial DNA copy number per cell at 0.1 uM after 60 days by RT-PCR analysis. Type of data set: cell-based. On the set-up: scale not given: the % may be the effect or the level left. To be noted: 1440 h. An outline of the steps: as §1
Data set [4] is described as follows: Toxicity in human subcutaneous preadipocytes assessed as acquisition of adipocyte shape at 0.1 uM after 30 days using oil red O fluorescence staining by conventional fluorescence microscopy. The class given is cell-based. To be noted: 720 h. An outline of the steps:
(§2)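 On day 30 of differentiation with drug present from day 0, cells were fixed in 10% formalin and stained with 0.21% oil red O. Staining was viewed by fluorescence and light microscopy. For quantification, dye was extracted with isopropanol and read at 495 nm, also adjusted for viable cell number. Five independent experiments.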

Data set [5] in a line: Toxicity in human subcutaneous preadipocytes assessed as triacylglyceride droplets at 0.1 uM after 30 days using oil red O fluorescence staining by conventional fluorescence microscopy. The class given is cell-based. Conditions: 720 h. The method in brief: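 Preadipocytes were differentiated with a hormone cocktail (IBMX for the first 7 days, dexamethasone, insulin, indomethacin; high-glucose DMEM for days 0–18), with drug or vehicle present from day 0 to day 30. Cells were fixed in 10% formalin, stained with 0.21% oil red O in 60% isopropanol, and imaged by fluorescence microscopy. Quantification was by isopropanol extraction at 495 nm, optionally adjusted for viable cells.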

Data set [6] in a line: Toxicity in human subcutaneous preadipocytes assessed as decrease of cell cultures at 0.1 uM after 30 days using oil red O fluorescence staining by conventional fluorescence microscopy. The class given is cell-based. Conditions: 720 h. The method in brief:
as §2

A short description of data set [7]: Toxicity in human subcutaneous preadipocytes assessed as decrease of cell viability measured every 5 days at 0.1 uM after 30 days using […]. The class given is cell-based. Conditions: 720 h. An outline of the steps: (§3)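 Trypan blue exclusion counted by microscopy at each medium change every fifth day during 30 days of drug exposure in differentiating pooled preadipocytes. Final viability was calculated by excluding the cumulative percentage of dead cells. Five independent experiments.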

A short description of data set [8]: Toxicity in human subcutaneous preadipocytes assessed as cell death at 0.1 uM after 30 days using […]. Type of data set: cell-based. Conditions: 720 h. The method in brief: as §3
Data set [9] is described as follows: Toxicity in fully differentiated human subcutaneous preadipocytes assessed as cell death at 0.1 uM after 30 days using […]. Conditions: 720 h. The method in brief:
as §3

Data set [10] is described as follows: Toxicity in human subcutaneous preadipocytes assessed as decrease of PPARgamma expression at 0.1 uM after 18 days by RT-PCR analysis. To be noted: 432 h. Type of data set: cell-based. An outline of the steps:
(§4)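 Differentiating preadipocytes were harvested at day 18. RNA from three plates was pooled and reverse transcribed, and qRT-PCR was run with 42 cycles of 94/55/72°C. Values were normalized to transferrin receptor or beta-actin by standard curve. Triplicates from three independent experiments.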

Data set [11] in a line: Toxicity in human subcutaneous preadipocytes assessed as decrease of PPARgamma expression at 3 uM after 18 days by RT-PCR analysis. Conditions: 432 h. The class given is cell-based. The method in brief:
as §4

A short description of data set [12]: Toxicity in human subcutaneous preadipocytes assessed as decrease of C/EBPalpha expression at 0.1 uM after 18 days by RT-PCR analysis. Type of data set: cell-based. Conditions: 432 h. The method in brief:
as §4

Data set [13] is described as follows: Toxicity in human subcutaneous preadipocytes assessed as decrease of C/EBPalpha expression at 3 uM after 18 days by RT-PCR analysis. The class given is cell-based. To be noted: 432 h. The method in brief: as §4
Data set [14] is described as follows: Toxicity in human subcutaneous preadipocytes assessed as decrease of insulin-sensitizing adipokine expression at 0.1 uM after 30 days by RT-PCR analysis. Type of data set: cell-based. Conditions: 720 h. The method in brief: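 Adiponectin mRNA at day 30 was measured by qRT-PCR normalized to transferrin receptor or beta-actin, using pooled RNA and cDNA. Triplicates from three independent experiments.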

Data set [15] in a line: Toxicity in human subcutaneous preadipocytes assessed as decrease of adiponectin expression at 0.1 uM after 30 days by ELISA. Type of data set: cell-based. To be noted: 720 h. An outline of the steps:
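Adiponectin secreted into the medium over days 25 to 30 of drug exposure in differentiating preadipocytes was measured by sandwich ELISA of culture supernatant. Three independent experiments.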
For orientation: ELISA stands for enzyme-linked immunosorbent assay.

In data set [16] the test system is Homo sapiens. Briefly: Inhibition of electron transport protein complex 1/3 in human subcutaneous preadipocytes at 0.1 uM after 30 to 60 days by photometric analysis. The class given is cell-based. An outline of the steps: (§5)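 Pooled primary human abdominal subcutaneous preadipocytes induced to differentiate with drug (DMSO vehicle, ≤0.1%) added at day 0 and kept to day 30 or 60. Cells sonicated twice for 10 s; substrates added to lysates and conversion by complexes I+III, II+III, IV, V and citrate synthase read photometrically at 37°C. Three independent experiments.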

Data set [17] relates to Homo sapiens. In words: Inhibition of electron transport protein complex 2/3 in human subcutaneous preadipocytes at 0.1 uM after 30 to 60 days by photometric analysis. The class given is cell-based. An outline of the steps: as §5
Data set [18] concerns Homo sapiens. Briefly: Inhibition of electron transport protein complex 4 in human subcutaneous preadipocytes at 0.1 uM after 30 to 60 days by photometric analysis. The class given is cell-based. The method in brief: as §5
In data set [19] the test system is Homo sapiens. Briefly: Inhibition of electron transport protein complex 5 in human subcutaneous preadipocytes at 0.1 uM after 30 to 60 days by photometric analysis. The class given is cell-based. An outline of the steps: as §5
In data set [20] the test system is Homo sapiens. In words: Inhibition of citrate synthase in human subcutaneous preadipocytes at 0.1 uM after 30 to 60 days by photometric analysis. Type of data set: cell-based. An outline of the steps: as §5
The nature of data set [21]: Toxicity in human subcutaneous preadipocytes assessed as effect on mitochondrial membrane potential at 0.1 uM after 30 days using JC-1 red/green fluorescence dye by flow cytometry analysis. The class given is cell-based. Conditions: 720 h. The method in brief:
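Pooled primary human subcutaneous preadipocytes (passage ≤4) were differentiated with drug or DMSO vehicle from day 0 and cultured 30 days. Staining with the JC-1 kit was followed by flow cytometry, and the JC-1 red/green fluorescence intensity ratio was used as the membrane potential read-out. CCCP served as the depolarization control. Three independent experiments, means ± SEM.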

Data set [22] is described as follows: Toxicity in human subcutaneous preadipocytes assessed as effect on mitochondrial mass at 0.1 uM after 30 days using […] by flow cytometry analysis. To be noted: 720 h. The class given is cell-based.

Calls of active or inactive are those of the source. The calls are words filed in the database; no cut-off is given here.

In the case of `Nc1ccn([C@H]2CC[C@@H](CO)O2)c(=O)n1` [ZALCITABINE], the Activity result in data set [1] was “Toxic”; in [2] it was “Toxic”; in [3] it was 50%; in [4] it was “Non-toxic”; in [5], “Non-toxic”; in data set [6], “Toxic”. Also, the Activity entry is recorded as “Toxic” in data set [7]; “Toxic” in data set [8]; “Toxic” in data set [9]; “Non-toxic” in data set [10]; “Non-toxic” in data set [11]; “Non-toxic” in [12]. In addition, the Activity result in [13], in data set [14], in data set [15], in data set [21] and in data set [22] was “Non-toxic” throughout. Further, the inhibition entry with Homo sapiens [16], in the data set on Homo sapiens [17], in the data set with Homo sapiens [18], with Homo sapiens [19] and with Homo sapiens [20] was “inactive” each time.
